# The list is not random: actives were taken first. Their share in the collection is about 2.3%.
# TRPC4 inh: blocks the mouse TRPC4 cation channel; Q9QUQ5; HEK293 TRPC4beta/mu-opioid, DAMGO-evoked Fluo4 calcium flux; hits give low values; B-score at 10 µM; 300,000 tested, 0.39% active; AID 2247;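 active = B-score over 3 SD under the library average, no early fluorescence shift, positive overall ratio signal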
#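 System: stable TRPC4beta/mu-opioid receptor HEK293 cells; Dosing: single-point compound dosing; Measured by: Fluo4 Ca2+ flux fluorescence; Read-out basis: per-well B score of integrated baseline-normalized Fluo4 ratio.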
# TRPC4 potent: allosterically enhances the mouse TRPC4 cation channel; Q9QUQ5; HEK293 TRPC4beta/mu-opioid, DAMGO EC20, Fluo-4 Ca2+ flux; hits give high values; B-score at 10 µM; 310,000 tested, 0.42% active;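 active = B-score of calcium response area above 5 SD of library B-scores, with initial fluorescence ratio within 5 SD of library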
# TRPC6 activator: activators of mouse TRPC6 channel | Q61143 | HEK293-TRPC6 membrane potential dye fluorescence; hits give high values | B-score at 10 µM | 310,000 tested, 0.13% active;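 active = B-score of the integrated fluorescence ratio above library mean plus 3 SD, and starting fluorescence ratio within library mean plus 5 SD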;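 also: higher score means more depolarization so channel activation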
# Target sequence (Q61143 whole entry, looked up): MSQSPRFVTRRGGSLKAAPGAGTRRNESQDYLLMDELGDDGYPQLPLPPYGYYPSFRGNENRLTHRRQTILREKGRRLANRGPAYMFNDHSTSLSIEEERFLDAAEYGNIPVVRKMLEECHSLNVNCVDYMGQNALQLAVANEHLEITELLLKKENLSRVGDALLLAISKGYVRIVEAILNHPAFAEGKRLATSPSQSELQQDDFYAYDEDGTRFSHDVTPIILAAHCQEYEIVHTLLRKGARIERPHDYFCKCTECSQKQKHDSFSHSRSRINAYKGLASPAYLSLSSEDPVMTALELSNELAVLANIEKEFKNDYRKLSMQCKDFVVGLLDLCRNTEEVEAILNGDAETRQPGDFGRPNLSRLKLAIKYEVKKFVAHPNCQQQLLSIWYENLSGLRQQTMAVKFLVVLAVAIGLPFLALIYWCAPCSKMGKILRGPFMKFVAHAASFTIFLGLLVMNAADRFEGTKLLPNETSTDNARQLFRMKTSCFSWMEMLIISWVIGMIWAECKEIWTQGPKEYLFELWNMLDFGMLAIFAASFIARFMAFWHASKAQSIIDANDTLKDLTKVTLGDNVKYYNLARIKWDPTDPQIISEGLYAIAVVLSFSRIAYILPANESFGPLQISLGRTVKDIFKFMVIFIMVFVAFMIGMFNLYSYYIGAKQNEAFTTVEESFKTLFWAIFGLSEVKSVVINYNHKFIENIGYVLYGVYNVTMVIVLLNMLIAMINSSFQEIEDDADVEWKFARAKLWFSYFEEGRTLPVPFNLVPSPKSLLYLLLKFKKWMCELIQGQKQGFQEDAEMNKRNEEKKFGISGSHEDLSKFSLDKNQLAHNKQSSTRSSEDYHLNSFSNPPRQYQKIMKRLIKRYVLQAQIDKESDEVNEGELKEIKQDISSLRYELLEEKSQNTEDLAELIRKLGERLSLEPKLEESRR
# TRPC6 inh: inhibitors of mouse TRPC6 channel; HEK293-TRPC6, membrane potential dye, ACh-evoked depolarization; hits give low values; B-score at 10 µM; Q61143; 310,000 tested, 1.1% active;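 active = B-score under library mean minus 3 SD, initial fluorescence not abnormally high, positive integrated signal ratio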;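 also: B-score derived from integrated fluorescence ratio over the kinetic read; more negative B-score means stronger inhibition of depolarization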
# TRPC4 act: opens the mouse TRPC4 cation channel | Q9QUQ5 | HEK293 TRPC4beta/mu-opioid, Fluo4 calcium fluorescence; hits give high values | B-score at 10 µM | 310,000 tested, 0.49% active;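 active = B-score above 5 SD of library B-scores, and initial fluorescence ratio not above library mean plus 5 SD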;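 also: positive B-score marks a calcium rise read as TRPC4 activation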
#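 Test system: HEK293 cells stably co-expressing mouse TRPC4beta and mu-opioid receptor | Schedule: Fluo4 dye loading 45 min at room temperature, 110 s recording | Measured by: Kinetic Fluo4 calcium fluorescence, 5 s baseline at 1 Hz | Evaluation: B score of integrated ratio | Controls: Buffer (low) and maximal DAMGO (high)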
# TRPC4 spec 2: mouse TRPC4 off-target activity of TRPC6 inhibitors, second screen; shares compounds with TRPC6 inh; HEK293 TRPC4/MOR, membrane potential dye fluorescence; channel activated by saturating DAMGO dose; AID 2776; 920 tested, 42% active; inhibition, % at 10 µM;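 active = compounds whose fluorescence signal differed from control wells by over 3 SD, either direction, in both duplicate plates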
# TRPC4 spec: tests whether TRPC6 inhibitors also affect mouse TRPC4. shares compounds with TRPC6 inh. HEK293 TRPC4/mu-opioid, membrane potential fluorescence. activity change, negative = inhibition, % at 10 µM. 920 tested, 61% active. AID 2777;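 active = rise or fall in signal beyond 3 SD of buffer-only wells in both replicate plates, either sign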;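 also: integrated kinetic ratio of fluorescence range over baseline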
# HEK293 MPD ctr 2-1: second check of TRPC6 inhibitor effects in parental HEK293 cells; parental HEK293 membrane potential dye fluorescence; maximal acetylcholine challenge after compound addition; shares compounds with TRPC6 inh; AID 2779; signal change vs control, % at 10 µM; 920 tested, 31% active;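 active = membrane potential signal moving either way by over 3 SD of the maximum-effect control, in both duplicate plates, meaning non-specific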
# HEK293 MPD ctr-1: checks TRPC6 inhibitor effects in parental HEK293 cells; parental HEK293 membrane potential dye fluorescence; membrane potential signal change, % at 10 µM; AID 2780; shares compounds with TRPC6 inh; 920 tested, 60% active;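 active = membrane potential signal shifting up or down by more than 3 SD of buffer-only wells, on both duplicate plates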
# HEK293 MPD ctr-2: counter-screen for TRPC6 modulators: effect in parental HEK293 cells; membrane potential signal change, % at 10 µM; membrane potential dye fluorescence; 2,400 tested, 51% active; shares compounds with TRPC6 inh; AID 488924;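 active = membrane potential signal moves up or down beyond 5 SD from buffer-only wells, on both duplicate plates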
# HEK293 MPD ctr 2-2: second check of TRPC6 modulator effects in parental HEK293 cells; inhibition, % at 10 µM; membrane potential dye fluorescence; after compound, maximal acetylcholine stimulation; 2,400 tested, 14% active; shares compounds with TRPC6 inh;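 active = membrane potential signal drops by more than 5 SD from the mean control signal, in both duplicate plates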
# TRPC4/MOR mod: mouse TRPC4 off-target activity of TRPC6 modulators; shares compounds with TRPC6 inh; HEK293 TRPC4/mu-opioid, membrane potential fluorescence; percent change from control (negative = decrease, positive = increase), % at 10 µM; 2,400 tested, 69% active;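 active = membrane potential signal moved up or down beyond 5 SD of buffer control wells, in both duplicate plates, actives on both sides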
# TRPC4 ctr inh 2: mouse TRPC4 off-target activity of TRPC6 modulators, second screen | shares compounds with TRPC6 inh | HEK293 TRPC4/mu-opioid, membrane potential dye fluorescence; stimulated with maximal-effect DAMGO | inhibition, % at 10 µM | 2,400 tested, 55% active;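 active = drop in membrane potential signal beyond 5 SD of the control wells in both duplicate plates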;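 also: TRPC4 counter screen for TRPC6 hits run under conditions tuned for TRPC6 not TRPC4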
# TRPC6 inh conf: confirmation of mouse TRPC6 inhibitors | 3,300 tested, 43% active | AID 488960 | inhibition, % at 10 µM | shares compounds with TRPC6 inh | HEK293-TRPC6, membrane potential dye, ACh-evoked depolarization;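 active = fluorescence ratio falls more than 5 SD below the full-stimulation control mean, in both duplicate runs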;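 also: integrated fluorescence ratio of peak minus minimum over baseline after agonist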
# TRPC6 act conf: confirmation of mouse TRPC6 activators | HEK293-TRPC6 membrane potential dye fluorescence, FDSS | activation, % at 10 µM | AID 488961 | 2,800 tested, 11% active | shares compounds with TRPC6 inh;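 active = ratio signal rise beyond 5 SD above unstimulated control wells' mean, seen in both duplicate runs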
# A number is an active result; - = inactive; . = not tested or not shown; + = active, no number.
SMILES,TRPC4 inh,TRPC4 potent,TRPC6 activator,TRPC6 inh,TRPC4 act,HEK293 MPD ctr-2,HEK293 MPD ctr 2-2,TRPC4/MOR mod,TRPC4 ctr inh 2,TRPC6 inh conf,TRPC6 act conf,others
O=C(CC1C(=O)NCCN1C(=O)Nc1ccc(C(F)(F)F)cc1)Nc1ccc(F)cc1 (stereo unspecified),-,-,-,-5,-,-106%,-,-18%,45%,-,-,
CCc1nc(Nc2ccncc2)c2oc3ccccc3c2n1,-,-,-,-5.7,-,-,76%,-8.0%,-,-,-,
COC(=O)C1=NN(C(=O)c2ccc(Cl)cc2)C(O)(c2ccccc2)C1 (stereo unspecified),-,-,16,-,59,321%,-,73%,-,.,190%,
Nc1nonc1C(=O)NCCNCc1ccccc1OCc1ccc(F)cc1,-,-,-,-6.31,-,141.0%,-,12.5%,86.5%,46.5%,.,
CCCNC(=O)Cn1c(=O)n(CC(=O)N2CCCCC2)c(=O)c2sccc21,-,-,-,-,-,.,.,.,.,.,.,
Cc1nn(-c2ccccc2)c(C)c1/C=N/NC(=O)CSc1nnc(SCc2ccccc2Cl)s1,-,-,-,-,-,.,.,.,.,.,.,
Cc1ccc(N2C(=O)CCSC23C(=O)Nc2ccccc23)cc1 (stereo unspecified),-,-,-,-6.7,-,.,.,.,.,-,-,TRPC4 spec 2=-;TRPC4 spec=-;HEK293 MPD ctr 2-1=-;HEK293 MPD ctr-1=-
COc1ccc(-c2csc(NC(=O)CCCc3nc4ccccc4c(=O)[nH]3)n2)cc1OC,-,-,-,-5.2,-,-,-,14%,-,-,.,
COc1ccc2[nH]c(=O)c(CN(Cc3cccs3)S(=O)(=O)c3c(C)ccc4nsnc34)cc2c1,-,-,-,-,-,.,.,.,.,.,.,
COc1ccc(N2C(=O)CSC2c2ccc3c(c2)OCO3)cc1 (stereo unspecified),-,-,-,-7.54,-,.,.,.,.,-,-,TRPC4 spec 2=-;TRPC4 spec=-;HEK293 MPD ctr 2-1=-;HEK293 MPD ctr-1=-
Oc1ccc(Cl)cc1C1=NNC(c2cc(Br)cc3c2OCOC3)C1 (stereo unspecified),-,-,-,-,-,.,.,.,.,.,.,
CC1=Nc2ccccc2/C1=C/c1sc(=S)n(-c2cccc(C(=O)O)c2)c1O,-,11,55.7,-,44,+,-,212.0%,-,-,314.0%,
COc1ccc(OC)c(/C=N/NC(=O)Cn2ccnc2C)c1,-,-,13.8,-10.3,-,-,-,-,-,80.5%,186.5%,
COc1cc(NC(=O)c2cccs2)c(C(=O)OCC(=O)NCc2ccco2)cc1OC,-,-,-,-,-,.,.,.,.,.,.,
Cc1ccc(OC(C)C(=O)N2CC(=O)Nc3ccccc32)cc1 (stereo unspecified),-,-,14.9,-,-,-,-,-,-,.,136.0%,
CCOC(=O)c1c(C)[nH]c(C(=O)COC(=O)c2[nH]c(C)c(C(C)=O)c2C)c1C,-,-,-,-,-,.,.,.,.,.,.,
CCCn1c(=N)c(C(=O)NCc2ccc3c(c2)OCO3)cc2c(=O)n3cccc(C)c3nc21,-,-,-,-,-,.,.,.,.,.,.,
COc1cccc(-c2nc(NCC3CCCO3)c3ccccc3n2)c1O (stereo unspecified),-,-,-,-,-,.,.,.,.,.,.,
C=CCN(c1ccccc1)S(=O)(=O)c1cccc(C(=O)NC2CCN(Cc3ccccc3)CC2)c1,-,-,-,-6.6,-,-,-,-,57%,-,-,
CC(C)CN1CCC(=O)N([C@H](CSc2ccc(Br)cc2)Cc2ccccc2)CC1,-,-,-,-,-,.,.,.,.,.,.,
Cc1ccc(S(=O)(=O)n2cnc(C)c2)cc1,-,-,-,-8.24,-,.,.,.,.,-,-,TRPC4 spec 2=-;TRPC4 spec=-;HEK293 MPD ctr 2-1=-;HEK293 MPD ctr-1=-
NNC(=O)CNC(=O)c1ccccc1F,-,-,-,-,-,.,.,.,.,.,.,
O=C(Nc1ncc([N+](=O)[O-])s1)c1cccc([N+](=O)[O-])c1,-,-,-,-,-,.,.,.,.,.,.,
Nc1nc(SCC(=O)Nc2ncc(C(F)(F)F)cc2Cl)n[nH]1,-,-,-,-,-,.,.,.,.,.,.,
Cc1ccnc2c1ccc1ccccc12,-,-,-,-6.5,-,-,-,-,-,-,-,
SMILES,TRPC4 inh,TRPC4 potent,TRPC6 activator,TRPC6 inh,TRPC4 act,HEK293 MPD ctr-2,HEK293 MPD ctr 2-2,TRPC4/MOR mod,TRPC4 ctr inh 2,TRPC6 inh conf,TRPC6 act conf,others
O=C(N/N=C/c1cc(Br)cc(Cl)c1O)c1ccc2c(c1)OCO2,-,-,-,-,-,.,.,.,.,.,.,
Oc1ccc(Nc2nc(N3CCCC3)c3ccccc3n2)cc1,-6,-,-,-11.2,-,.,.,.,.,70.9%,-,TRPC4 spec 2=55.5%;TRPC4 spec=-19.2%;HEK293 MPD ctr 2-1=32.0%;HEK293 MPD ctr-1=-262.5%
O=c1c([N+](=O)[O-])c(NCCN2CCCCCC2)c2ccccc2n1-c1ccccc1,-,-,-,-6.3,-,-,-,-16%,80%,50%,-,
N#CC(C#N)=C1c2cc(S(=O)(=O)NCCO)ccc2-c2ccc(S(=O)(=O)NCCO)cc21,-,-,-,-5.2,-,-138%,-,-30%,-,-,-,
O=C(O)CCC(=O)Nc1ccc(C(=O)OCC(=O)c2ccc(Cl)cc2)cc1,-,-,-,-,-,.,.,.,.,.,.,
Cc1cccnc1NC(=O)c1c(O)c2ccccc2n(C)c1=O,-,-,-,-6.92,-,.,.,.,.,-,-,TRPC4 spec 2=-;TRPC4 spec=-13.0%;HEK293 MPD ctr 2-1=-;HEK293 MPD ctr-1=-144.5%
COc1cc(CNCCCN2CCOCC2)c(Br)cc1OC(C)C,-,-,-,-,-,.,.,.,.,.,.,
O=c1c2ccccc2[nH]c2ccc(O)cc12,-,-,-,-,-,.,.,.,.,.,.,
Nc1ccc(C(=O)NNC(=O)C2COc3ccccc3O2)cc1[N+](=O)[O-] (stereo unspecified),-,-,-,-,-,.,.,.,.,.,.,
Cc1cc(NCCN(C)C)n2nc(-c3cccs3)cc2n1,-,-,-,-6.8,-,-272.0%,-,-52.0%,48.5%,-,-,
CC[n+]1c(/C=C/c2ccc(OC(C)=O)c(OC)c2)ccc2ccccc21,-,-,-,-7.59,-,-264.0%,124.0%,-45.0%,70.0%,77.0%,-,

# Screens deposited in PubChem BioAssay by Johns Hopkins Ion Channel Center.
